Compound activity as filed in PubChem.
FN deposit inh: fibronectin deposition inhibition | AID 743247 | inhibition, % at 12.6 µM | AH1F fibroblasts, Alexa488-fibronectin deposition fluorescence, overnight | 0.086% of 350,000 active;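 active = mean inhibition across replicates of 30% or more, regardless of how many single replicates reach that level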;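 also: positive control wells lacked labelled fibronectin entirely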
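Material – AH1F fibroblast monolayer, labelled fibronectin deposition · Reagent – labelled fibronectin 24 nM · Timing – 1 h adhesion, overnight exposure · Measured by – fluorescence at 485 nm excitation, 525 nm emission · Read-out – inhibition of fibronectin deposition signal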
ABHD5 PLIN5 PPI: inhibitors of human ABHD5-perilipin-5 interaction. Split G. princeps luciferase complementation, luminescence, 4 h. inhibition, % at 4 µM. 0.78% of 360,000 active;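 active = inhibition above the mean inhibition across every tested compound plus 3 SD, cut at about 22% in these data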;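 also: 0% = DMSO only wells and the 100% control is not disclosed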
APOBEC3G inh: APOBEC3G (human) deaminase inhibition; recombinant A3G, ssDNA deamination FAM/TAMRA fluorescence; inhibition, % at 20 µM; 0.28% of 330,000 active;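 active = inhibition of at least 40% at 20 µM, with no more than 30% in the related APOBEC3A deaminase screen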;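 also: plate controls were DMSO wells with A3G for no effect and wells lacking A3G enzyme for full effect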
A3A deaminase: inhibitors of human APOBEC3A DNA deaminase | inhibition, % at 20 µM | P31941 | 0.41% of 330,000 active | recombinant A3A, FAM/TAMRA ssDNA deamination fluorescence;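 active = at least 40% inhibition at 20 µM here, with at most 30% in a related deaminase screen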;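 also: plate controls were A3A with DMSO for no effect and wells lacking A3A enzyme for full effect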
ABHD5 PLIN5 conf: confirmation of human ABHD5-PLIN5 interaction inhibitors | inhibition, % at 4 µM | 67% of 2,200 active | shares compounds with ABHD5 PLIN5 PPI | AID 651612 | biochemical ABHD5-PLIN5 interaction, luminescence; in the data active = inhibition above about 23%;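 also: 0% = DMSO vehicle wells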
HNF4 split-luc: HNF4 split-luciferase signal hit, counter-screen | HNF4 dimerization, luminescence, biochemical | AID 651674 | 77% of 2,200 active | shares compounds with ABHD5 PLIN5 PPI | inhibition, % at 4 µM;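 active = mean inhibition across replicate wells exceeding the computed hit threshold, cut at about 13% in these data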;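 also: light from luciferase halves that rejoin when HNF4 fusion proteins dimerize; 0% = DMSO only wells and the 100% control is not given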
Target sequence (P41235 whole entry, looked up, the tested form may be a part): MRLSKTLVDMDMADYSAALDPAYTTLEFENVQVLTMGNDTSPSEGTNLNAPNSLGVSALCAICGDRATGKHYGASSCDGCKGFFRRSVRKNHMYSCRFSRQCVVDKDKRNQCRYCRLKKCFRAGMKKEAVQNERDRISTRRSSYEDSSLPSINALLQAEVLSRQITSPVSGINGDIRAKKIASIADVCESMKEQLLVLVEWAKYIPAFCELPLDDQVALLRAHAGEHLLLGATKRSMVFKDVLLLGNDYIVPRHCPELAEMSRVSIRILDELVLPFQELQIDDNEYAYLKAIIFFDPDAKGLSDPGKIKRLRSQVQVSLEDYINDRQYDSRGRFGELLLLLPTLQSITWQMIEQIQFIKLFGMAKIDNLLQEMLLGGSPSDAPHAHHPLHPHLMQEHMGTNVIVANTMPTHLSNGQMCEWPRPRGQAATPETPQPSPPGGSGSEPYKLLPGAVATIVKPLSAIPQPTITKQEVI
* hit, by the source's call; · = no result shown. The list is not random: actives were taken first. Their share in the collection is about 1.2%.

SMILES | FN deposit inh | ABHD5 PLIN5 PPI | APOBEC3G inh | A3A deaminase | ABHD5 PLIN5 conf | HNF4 split-luc
CC1(C)Cc2c(c(-c3ccco3)nc3sc4c(NCCN5CCOCC5)ncnc4c23)CO1 | -12.0 | 7.1 | -5.8 | -1.5 | · | ·
COc1cc(CNc2ccc(O)cc2)cc(Br)c1OCc1ccccc1 | -2.0 | -30.3 | 0.6 | 1.2 | · | ·
COc1ccccc1C1c2ccc3ccccc3c2Oc2ncn(CCN(C)C)c(=N)c21 (configuration not stated) | 15.5 | 21.5 | -8.5 | -1.8 | · | ·
Cc1nc([N+](=O)[O-])c(Br)n1CC(=O)c1ccc2ccccc2c1 | -6.9 | 24.5* | -0.8 | 3.4 | 52.6* | 36.4*
O=C(Nc1ccc(-c2ccco2)cc1)C1CCCN(Cc2ccc(CO)o2)C1 (configuration not stated) | 3.6 | 11.9 | -9.6 | -0.2 | · | ·
O=[N+]([O-])c1ccc(S(=O)(=O)c2cccc(C(F)(F)F)c2)nc1 | · | 52.2* | -2.1 | -2.7 | 87.8* | 112.7*
O=C(NCC[C@@H]1CC[C@@H](NC(=O)c2cnccn2)[C@H](CO)O1)c1ccc2c(c1)OCO2 | -11.5 | · | · | · | · | ·
COc1cc(CNC(C)(C)CO)cc(Br)c1OCc1ccc(Cl)cc1Cl | -4.2 | 34.3* | -3.7 | -1.6 | 19.6 | 4.0
CCCCCCCCCCCCCCCC[n+]1cccc2ccccc21 | · | 35.3* | 44.0 | 62.2 | 16.2 | -2.8
O=C(C1CCN(S(=O)(=O)c2cccc3nsnc23)CC1)N1CCn2c1nc1ccccc12 | · | 4.3 | -0.6 | 1.2 | · | ·
O=[N+]([O-])c1ccc(Sc2ccncn2)c([N+](=O)[O-])c1 | 4.6 | 28.8* | · | · | 41.0* | 41.2*
CCN(CC)S(=O)(=O)c1ccc(C)c(NC(=O)Cc2ccc(S(=O)(=O)N3CCOCC3)s2)c1 | 0.1 | 23.4* | -6.4 | -1.3 | -0.7 | 0.1
CN(Cc1ccco1)S(=O)(=O)c1nnc(NC(=O)c2ccccc2Cl)s1 | -0.2 | 29.5* | 0.7 | 3.2 | 45.7* | 74.2*
COc1ccc(N(CC(=O)NCCSC2CCCCC2)S(=O)(=O)c2ccccc2)c(OC)c1 | -8.2 | 1.9 | -4.3 | -5.3 | · | ·
CO[C@H]1CN(C)C(=O)c2cc(NC(=O)c3ccc(F)cc3)ccc2OC[C@@H](C)N(C(=O)CC2CC2)C[C@H]1C | -1.6 | · | · | · | · | ·
C[C@H](CO)N1C[C@H](C)[C@@H](CN(C)Cc2ccc(C(=O)Nc3ccccc3N)cc2)Oc2c(NS(=O)(=O)c3cn(C)cn3)cccc2C1=O | -18.7 | · | · | · | · | ·
COc1ccc(N2C(=O)CC(Sc3n[nH]c(-c4cccc(C)c4)n3)C2=O)cc1 (configuration not stated) | 3.2 | 2.1 | 34.2 | -4.4 | · | ·
CN1CCN(C2=Cc3ccccc3Sc3cc(F)c(F)cc32)CC1 | -8.6 | 13.3 | -1.8 | 4.6 | · | ·
Cc1noc(/C=C/c2ccccn2)c1[N+](=O)[O-] | 8.8 | 42.2* | -0.9 | 2.0 | 77.3* | 70.2*
Cc1cc(NC(=O)Nc2ccc(F)cc2F)n(C)n1 | 6.4 | 43.5* | -6.8 | -1.5 | -3.6 | 4.0
CCCCN(CCCNC(=O)c1ccc2c(c1)NC(=O)CN2C)c1ccccc1 | 2.0 | 70.1* | · | · | 51.5* | 72.0*
O=C(O)c1cc(-c2ccc(-c3ccc(F)cc3)o2)nc2ccccc12 | -6.5 | 31.5* | 30.2 | 2.9 | 19.8 | 61.1*
CCCNC(=O)C[C@H]1CC[C@@H]2[C@H](COc3ccc(NC(=O)CCC)cc3C(=O)N2C)O1 | 0.1 | · | · | · | · | ·
COCC1=C(C(=O)OC)C(c2ccco2)n2ncnc2N1 (configuration not stated) | 12.4 | 38.0* | -5.2 | -5.1 | -3.5 | 9.1
CC1(C)Cc2cccc(OCC(=O)N3CCN(c4ccccc4)CC3)c2O1 | · | 82.2* | -4.2 | -2.1 | 0.9 | 0.3
CC(C)NC(=O)N(C)C[C@H]1OCCCC[C@H](C)Oc2ccc(N(C)C)cc2C(=O)N([C@H](C)CO)C[C@@H]1C | 4.1 | · | · | · | · | ·
Fc1ccc(C2CC(c3ccco3)=Nc3ccccc3S2)cc1 (configuration not stated) | 0.4 | 46.0* | -5.0 | -1.4 | -0.1 | 69.3*
